Experimental data: ChEMBL document CHEMBL3393007, “IND-2, a pyrimido[1″,2″:1,5]pyrazolo[3,4-b]quinoline derivative, circumvents multi-drug resistance and causes apoptosis in colon cancer cells” (Bioorg Med Chem, 2015)
pIC50: −log10 of the molar value. Activity calls are given as the source filed them.

What was measured:
[1] = Cytotoxicity against human S1 cells after 72 hrs by MTT assay; type: functional, cell-based; settings: S1, 72 h
Summary of the method: (§1)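 Seeding was 6×10^3 cells/well (MDCK, NIH/3T3, MCF-7, MDA-MB-231, LS-180, LS-174, LoVo, S1) after trypsinisation, in DMEM with 10% FBS. Compound at 0.1–100 μM for 72 hr, then MTT (4 mg/mL) for 4 hr. Formazan dissolved in DMSO, absorbance at 570 nm. IC50 by Bliss method; means ± SD, ≥3 experiments in triplicate.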

[2] = Cytotoxicity against human PC3 cells after 72 hrs by MTT assay; type: functional, cell-based; settings: PC-3, 72 h
Summary of the method: (§2)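 HCT-116, HCT-15, HT-29, DU-145, PC-3 or HEK293/pcDNA3.1 cells in DMEM with 10% FBS were trypsinised and seeded at 5×10^3 cells/well. They received compound at 0.1–100 μM for 72 hr, then MTT (4 mg/mL) for 4 hr. Formazan was dissolved in DMSO and A570 read. IC50 by Bliss method from survival curves; ≥3 experiments, each in triplicate.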

2008 = experiment: Cytotoxicity against human 2008 cells after 72 hrs by MTT assay; type: functional, cell-based; settings: Homo sapiens, 2008, 72 h
Summary of the method: (§3)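 MTT assay over 0.1–100 μM with a 72 hr exposure, then 4 hr with MTT (4 mg/mL). Formazan dissolved in DMSO, A570 read. IC50 from survival curves (Bliss method); three independent experiments in triplicate; 100 μM taken as cut-off.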

A2780 = experiment: Cytotoxicity against human A2780 cells after 72 hrs by MTT assay; type: functional, cell-based; settings: A2780, 72 h; summary of the method: as §3
HepG2 [3] = experiment: Cytotoxicity against human HepG2 cells after 72 hrs by MTT assay; type: functional, cell-based; settings: HepG2, 72 h; summary of the method: as §3
MDCK = experiment: Cytotoxicity against MDCK cells after 72 hrs by MTT assay; type: cell-based; settings: Canis lupus familiaris; summary of the method: as §1
[4] = Cytotoxicity against mouse NIH/3T3 cells after 72 hrs by MTT assay; type: cell-based; settings: NIH3T3, 72 h; summary of the method: as §1
HEK293 [5] = experiment: Cytotoxicity against HEK293 cells expressing pcDNA3.1 after 72 hrs by MTT assay; type: cell-based; settings: Homo sapiens, HEK293, 72 h; summary of the method: as §2
[6] = Cytotoxicity against human HCT116 cells after 72 hrs by MTT assay; type: functional, cell-based; settings: HCT-116, 72 h; summary of the method: as §2
DU-145 = experiment: Cytotoxicity against human DU145 cells after 72 hrs by MTT assay; type: functional, cell-based; settings: DU-145, 72 h; summary of the method: as §2
MDA-MB-231 = experiment: Cytotoxicity against human MDA-MB-231 cells after 72 hrs by MTT assay; type: functional, cell-based; settings: MDA-MB-231, 72 h; summary of the method: as §1
HepG2 [7] = experiment: Cytotoxicity against human HepG2 cells assessed as reduction in cell viability at 10 uM after 24 hrs by Celltiter-Glo luminescent cell viability assay; type: cell-based; settings: hepg2, 24 h
Summary of the method: (§4)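 Viability of HepG2 cells was measured in parallel with the PXR reporter assay. Cells were transfected, plated at 10,000/well in phenol red-free DMEM with 5% charcoal/dextran-treated FBS, and treated 24 hr with 1 or 10 μM or DMSO. ATP was quantified by CellTiter-Glo luminescence. Means ± SD of triplicates, t-test versus DMSO.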

MCF7 = experiment: Cytotoxicity against human MCF7 cells after 72 hrs by MTT assay; type: functional, cell-based; settings: MCF7, 72 h; summary of the method: as §1
[8] = Cytotoxicity against human HCT15 cells after 72 hrs by MTT assay; type: functional, cell-based; settings: HCT-15, 72 h; summary of the method: as §2
HT-29 = experiment: Cytotoxicity against human HT-29 cells after 72 hrs by MTT assay; type: functional, cell-based; settings: HT-29, 72 h; summary of the method: as §2
[9] = Cytotoxicity against human LS180 cells after 72 hrs by MTT assay; type: functional, cell-based; settings: LS180, 72 h; summary of the method: as §1
[10] = Cytotoxicity against human LS174 cells after 72 hrs by MTT assay; type: functional, cell-based; settings: LS174, 72 h; summary of the method: as §1
LoVo = experiment: Cytotoxicity against human LoVo cells after 72 hrs by MTT assay; type: functional, cell-based; summary of the method: as §1
HCT-116 [11] = experiment: Induction of morphological changes in human HCT116 cells at 0.5 to 10 uM after 68 hrs by inverted microscopy; type: functional, cell-based
Summary of the method: (§5)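 HCT-116, HCT-15 and HEK293 cells were treated with 0, 0.5, 2 or 10 μM for 68 hr. Each treatment was in triplicate. Cells were photographed under an inverted microscope at 20X and representative images shown.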

HCT-15 = experiment: Induction of morphological changes in human HCT15 cells at 0.5 to 10 uM after 68 hrs by inverted microscopy; type: functional, cell-based; summary of the method: as §5
HEK293 [12] = experiment: Induction of morphological changes in HEK293 cells at 0.5 to 10 uM after 68 hrs by inverted microscopy; type: cell-based; settings: human, hek293, 68 h; summary of the method: as §5
[13] = target: T1, Nuclear receptor subfamily 1 group I member 2 (Homo sapiens, UniProt O75469); experiment: Transactivation of human PXR expressed in human HepG2 cells co-expressing pGL3-CYP3A4-luciferase gene assessed as increase in CYP3A4 promoter activity at 1 uM after 24 hrs by luciferase reporter gene assay; type: ADME, cell-based; settings: hepg2, 24 h
T1 sequence (O75469 whole entry): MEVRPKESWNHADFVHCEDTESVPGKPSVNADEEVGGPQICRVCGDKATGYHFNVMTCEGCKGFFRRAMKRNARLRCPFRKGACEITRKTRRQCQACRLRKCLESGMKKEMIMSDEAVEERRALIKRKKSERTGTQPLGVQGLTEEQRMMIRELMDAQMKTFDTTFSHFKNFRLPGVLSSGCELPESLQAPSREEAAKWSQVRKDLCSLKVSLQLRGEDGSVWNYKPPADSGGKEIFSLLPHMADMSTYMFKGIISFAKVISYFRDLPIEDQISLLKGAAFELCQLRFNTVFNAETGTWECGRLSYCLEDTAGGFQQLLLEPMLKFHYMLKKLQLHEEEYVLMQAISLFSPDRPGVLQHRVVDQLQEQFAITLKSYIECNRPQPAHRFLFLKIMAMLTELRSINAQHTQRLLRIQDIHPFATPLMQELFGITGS
Summary of the method: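 HepG2 cells were transiently cotransfected with pcDNA3-hPXR and pGL3-CYP3A4-luc; after 24 hr they were plated at 10,000/well in phenol red-free DMEM with 5% charcoal-stripped FBS. […] Activity expressed as fold over DMSO; three independent experiments.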

[14] = target: T1, Nuclear receptor subfamily 1 group I member 2; experiment: Transactivation of human PXR expressed in human HepG2 cells co-expressing pGL3-CYP3A4-luciferase gene assessed as increase in CYP3A4 promoter activity at 10 uM after 24 hrs by luciferase reporter gene assay; settings: hepg2, 24 h
HepG2 [15] = experiment: Cytotoxicity against human HepG2 cells assessed as reduction in cell viability at 1 uM after 24 hrs by Celltiter-Glo luminescent cell viability assay; type: cell-based; settings: hepg2, 24 h; summary of the method: as §4
HEK293 [16] = experiment: Cytotoxicity against HEK293 cells expressing ABCB1 gene assessed as reduction in cell viability at 0.001 to 100 uM after 72 hrs by MTT assay; type: functional, cell-based; settings: Homo sapiens
Summary of the method: (§6)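 HEK293 stably overexpressing ABCB1 or ABCG2 (R2), with empty-vector HEK293/pcDNA3.1 as the parental control, grown in DMEM with 10% FBS at 37 °C and 5% CO2. Cells were trypsinised and seeded at 5×10^3 cells/well, then exposed to serial concentrations for 72 hr. MTT (4 mg/mL) was added for 4 hr, formazan dissolved in DMSO, and A570 read. IC50 from survival curves (Bliss method), means ± SD of triplicates.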

HEK293 [17] = experiment: Cytotoxicity against HEK293 cells expressing ABCG2 gene assessed as reduction in cell viability at 0.001 to 100 uM after 72 hrs by MTT assay; type: functional, cell-based; settings: Homo sapiens; summary of the method: as §6
[18] = Cytotoxicity against drug-resistant human S1-M1-80 cells expressing ABCG2 G482 mutant after 72 hrs by MTT assay relative to SN-38; type: functional
[19] = Cytotoxicity against drug-resistant human S1-M1-80 cells expressing ABCG2 G482 mutant after 72 hrs by MTT assay relative to topotecan; type: functional
HCT-116 [20] = experiment: Induction of mitochondrial membrane potential loss in human HCT116 cells at 1 uM after 4 hrs by mitotracker red and Alexa Fluor 488 annexin V staining based flow cytometry; type: functional
Summary of the method: (§7)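 HCT-116 cells in 6-well plates, in complete medium, were exposed to 0, 1 or 10 μM for 4 hr. Harvested cells were stained with MitoTracker Red (4 μL of 10 μM working solution per mL) for 30 min at 37 °C, washed, then given Alexa Fluor 488 annexin V for 15 min in annexin-binding buffer. Flow cytometry emission at 530 and 585 nm; two independent experiments in triplicate.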

HCT-116 [21] = experiment: Induction of mitochondrial membrane potential loss in human HCT116 cells at 10 uM after 4 hrs by mitotracker red and Alexa Fluor 488 annexin V staining based flow cytometry; type: functional; summary of the method: as §7
HCT-116 [22] = experiment: Induction of mitochondrial membrane potential loss in human HCT116 cells after 4 hrs by mitotracker red and Alexa Fluor 488 annexin V staining based flow cytometry; type: functional, cell-based; summary of the method: as §7
HCT-116 [23] = experiment: Induction of DNA fragmentation in human HCT116 cells at 2.5 uM after 6 hrs by ethidium bromide staining based agarose gel electrophoresis; type: functional, cell-based
Summary of the method: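 HCT-116 cells were cultured with or without 2.5 μM for 6 hr. Genomic DNA was extracted with a purification kit, resolved on 1% agarose gels at 40 V, stained with ethidium bromide and photographed, with untreated DNA loaded at 500 ng and 1 μg.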

Homo sapiens = organism: Homo sapiens; experiment: Cytotoxicity against drug-resistant human S1-M1-80 cells expressing ABCG2 G482 mutant after 72 hrs by MTT assay; type: functional, cell-based
Summary of the method: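 S1-M1-80 colon cells (G482 mutant ABCG2), maintained in medium with 80 μM mitoxantrone, tested by MTT alongside parental S1. 72 hr exposure, MTT 4 hr, DMSO solubilisation, A570. IC50 by Bliss method; SN-38 and topotecan run as comparators; means ± SD of triplicate determinations.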

| Compound | pIC50 [1] | pIC50 [2] | pIC50 2008 | pIC50 (A2780) | pIC50 (HepG2 [3]) | pIC50 (MDCK) | pIC50 [4] | pIC50 (HEK293 [5]) | pIC50 [6] | pIC50 (DU-145) | Activity (HepG2 [7]) | further results |
| --- | --- | --- | --- | --- | --- | --- | --- | --- | --- | --- | --- | --- |
| Cc1cc(=O)n2nc3nc4ccccc4cc3c2[nH]1 | 4.20 | 4.33 | 4.05 | 4.13 | 4.05 | < 4.00 | 4.01 | 4.16 |  |  |  |  |
| Cc1cc(NCCN(C)C)n2nc3nc4ccccc4cc3c2n1 | 4.16 | 4.10 | < 4.00 | < 4.00 | < 4.00 | < 4.00 | < 4.00 | 4.03 | 4.18 | 4.22 |  | pIC50 (MDA-MB-231): 4.31 |
| CO[C@H]1/C=C/O[C@@]2(C)Oc3c(C)c(O)c4c(O)c(c(/C=N/N5CCN(C)CC5)c(O)c4c3C2=O)NC(=O)/C(C)=C\C=C\[C@H](C)[C@H](O)[C@@H](C)[C@@H](O)[C@@H](C)[C@H](OC(C)=O)[C@@H]1C [RIFAMPIN] |  |  |  |  |  |  |  |  |  |  | Toxic |  |
| Cc1cc(Cl)n2nc3nc4ccccc4cc3c2n1 | 6.10 | 6.05 | 4.76 | 4.94 | 5.01 | 4.71 | 4.63 | 5.11 | 6.22 | 5.92 | Toxic | pIC50 (MCF7): 5.13; pIC50 [8]: 6.17; pIC50 (HT-29): 6.10; pIC50 [9]: 5.99; pIC50 [10]: 6.06; pIC50 (LoVo): 6.00; Activity (HCT-116 [11]): Active; Activity (HCT-15): Active; Activity (HEK293 [12]): Toxic; Activity [13]: Not Active; Activity [14]: Not Active; Activity (HepG2 [15]): Non-toxic; Activity (HEK293 [16]): Active; Activity (HEK293 [17]): Active; fold change (FC) [18]: 3; fold change (FC) [19]: 3; Activity (HCT-116 [20]): 68.46%; Activity (HCT-116 [21]): 98.36%; Activity (HCT-116 [22]): Dose-dependent effect; Activity (HCT-116 [23]): Active |
| CCc1c2c(nc3ccc(O)cc13)-c1cc3c(c(=O)n1C2)COC(=O)[C@]3(O)CC |  |  |  |  |  |  |  |  |  |  |  | Activity (Homo sapiens): inactive |
